{
  "source": "ChEMBL document CHEMBL4325822",
  "about": "“Discovery of a tetrazolyl β-carboline with in vitro and in vivo osteoprotective activity under estrogen-deficient conditions” (Medchemcomm, 2018)",
  "key": {"Calvarial osteoblast [1]": {"tested_on": "Calvarial osteoblast", "assay": "Induction of osteoblast differentiation in Sprague-Dawley rat calvarial osteoblasts assessed as alkaline phosphatase activity at 0.000001 to 1 uM after 48 hrs using PNPP as substrate by spectrophotometric method relative to control", "assay_type": "functional, cell-based", "how_it_was_run": "(§1)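 Calvarial osteoblasts at 2 × 10³ cells/well. Treated 48 h with varied concentrations in differentiation medium (5% charcoal-treated FBS, 10 mM β-glycerophosphate, 50 µg·mL⁻¹ ascorbic acid). Total ALP read with PNPP substrate at 405 nm. Cell-free wells check for compound interference with substrate or absorbance.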"}, "[2]": {"assay": "Induction of osteoblast differentiation in Sprague-Dawley rat calvarial osteoblasts assessed as alkaline phosphatase activity after 48 hrs using PNPP as substrate by spectrophotometric method", "assay_type": "functional, cell-based", "how_it_was_run": "as §1"}, "[3]": {"assay": "Induction of osteoblast differentiation in Sprague-Dawley rat calvarial osteoblasts assessed as alkaline phosphatase activity at 100 pM after 48 hrs using PNPP as substrate by spectrophotometric method relative to control", "assay_type": "functional", "how_it_was_run": "as §1"}, "Calvarial osteoblast [4]": {"tested_on": "Calvarial osteoblast", "assay": "Increase in BMP2 protein expression in Sprague-Dawley rat calvarial osteoblasts at 100 pM after 48 hrs by Western blot analysis", "assay_type": "functional, cell-based", "how_it_was_run": "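Rat calvarial osteoblasts at 60-70% confluence were treated 48 h. Whole-cell lysates were blotted, blocked in 5% milk, and probed with primary antibody overnight at 4 °C, then with HRP secondary and ECL detection. Densitometry was normalized to β-actin; fold change versus untreated cells, three independent experiments, mean ± SEM.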"}, "Calvarial osteoblast [5]": {"tested_on": "Calvarial osteoblast", "assay": "Increase in Runx2 protein expression in Sprague-Dawley rat calvarial osteoblasts at 100 pM after 48 hrs by Western blot analysis", "assay_type": "functional, cell-based", "how_it_was_run": "(§2)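 Rat calvarial osteoblasts (pooled 1–2-day pups, collagenase/dispase digests) at 60–70% confluence treated 48 h. Whole-cell lysates immunoblotted with primary antibody overnight at 4 °C, then HRP secondary, with ECL detection. Densitometry gives fold change normalized to β-actin versus untreated cells. Mean ± SEM of three independent experiments.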"}, "Calvarial osteoblast [6]": {"tested_on": "Calvarial osteoblast", "assay": "Increase in OCN protein expression in Sprague-Dawley rat calvarial osteoblasts at 100 pM after 48 hrs by Western blot analysis", "assay_type": "functional, cell-based", "how_it_was_run": "as §2"}, "[7]": {"assay": "Increase in Runx2 mRNA expression in Sprague-Dawley rat calvarial osteoblasts at 100 pM by RT-PCR method relative to control", "assay_type": "functional, Calvarial osteoblast"}, "Calvarial osteoblast [8]": {"tested_on": "Calvarial osteoblast", "assay": "Osteogenic activity in Sprague-Dawley rat calvarial osteoblasts assessed as mineralized nodule formation at 100 pM after 21 days by alizarin red-S staining based colorimetric method", "assay_type": "functional", "how_it_was_run": "(§3)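 Osteoblasts at 10,000–15,000 cells/cm² in duplicate plates, 21 days in differentiation medium, medium changed every 48 h. Cells fixed in 4% PFA, stained with alizarin red-S (40 mM, pH 4.5, 30 min) and photographed. Stain extracted with 10% acetic acid, pH brought to 4.5 with ammonium hydroxide, read at 405 nm, normalized to cell number.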"}, "Calvarial osteoblast [9]": {"tested_on": "Calvarial osteoblast", "assay": "Cytotoxicity against Sprague-Dawley rat calvarial osteoblasts assessed as reduction in cell viability at 0.000001 to 1 uM after 48 hrs by MTT assay", "assay_type": "cell-based", "how_it_was_run": "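Osteoblasts came from pooled calvaria of 1-2-day-old Sprague-Dawley pups, isolated by sequential dispase/collagenase digestion. Cells were exposed to compound at 1 pM to 1 µM for 48 h, and viability was measured by MTT.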"}, "[10]": {"assay": "Increase in OCN mRNA expression in Sprague-Dawley rat calvarial osteoblasts at 100 pM by RT-PCR method relative to control", "assay_type": "functional, Calvarial osteoblast", "how_it_was_run": "(§4)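 Primary calvarial osteoblasts were lysed in TRIzol after treatment, and total RNA was extracted. Transcripts were quantified by real-time PCR using the comparative CT (ΔΔCT) method.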"}, "Calvarial osteoblast [11]": {"tested_on": "Calvarial osteoblast", "assay": "Osteogenic activity in Sprague-Dawley rat calvarial osteoblasts assessed as mineralized nodule formation at 100 pM after 21 days by alizarin red-S staining based light microscopic method", "assay_type": "functional, cell-based", "how_it_was_run": "as §3"}, "[12]": {"assay": "Increase in BMP2 mRNA expression in Sprague-Dawley rat calvarial osteoblasts at 100 pM by RT-PCR method relative to control", "assay_type": "functional, Calvarial osteoblast", "how_it_was_run": "as §4"}, "Calvarial osteoblast [13]": {"tested_on": "Calvarial osteoblast", "assay": "Induction of osteoblast differentiation in Sprague-Dawley rat calvarial osteoblasts assessed as alkaline phosphatase activity at 10 nM after 48 hrs using PNPP as substrate by spectrophotometric method relative to control", "assay_type": "functional", "how_it_was_run": "as §1"}, "[14]": {"settings": "Rattus norvegicus, Sprague-Dawley, Calvarial osteoblast, 48 h, read-out: EC50"}},
  "note": "Activity calls are given as the source filed them. The calls are words filed in the database; no cut-off is given here.",
  "data": [
    {"smiles": "CCOC(=O)c1cc2c([nH]c3ccccc32)c(C(c2nnnn2C(C)(C)C)N2CCOCC2)n1", "note": "(stereo not drawn)", "values": [
      {"measurement": "Emax", "setting": "Calvarial osteoblast [1]", "value": "inactive"},
      {"measurement": "EC50", "setting": "[2]; calvarial osteoblast", "value": "Not Active"}
    ]},
    {"smiles": "COC(=O)c1cc2c([nH]c3ccccc32)c(C(NC(C)(C)C)c2nnnn2C(C)(C)C)n1", "note": "(stereo not drawn)", "values": [
      {"measurement": "Emax", "setting": "Calvarial osteoblast [1]", "value": "inactive"},
      {"measurement": "EC50", "setting": "[2]; calvarial osteoblast", "value": "Not Active"}
    ]},
    {"smiles": "COC(=O)c1cc2c([nH]c3ccccc32)c(C(NCc2ccc(C)cc2)c2nnnn2C(C)(C)C)n1", "note": "(stereo not drawn)", "values": [
      {"measurement": "Emax", "setting": "Calvarial osteoblast [1]", "value": "inactive"},
      {"measurement": "EC50", "setting": "[2]; calvarial osteoblast", "value": "Not Active"}
    ]},
    {"smiles": "CCOC(=O)c1cc2c([nH]c3ccccc32)c(C(NC(C)(C)C)c2nnnn2C(C)(C)C)n1", "note": "(stereo not drawn)", "values": [
      {"measurement": "Emax", "setting": "Calvarial osteoblast [1]", "value": "inactive"},
      {"measurement": "EC50", "setting": "[2]; calvarial osteoblast", "value": "Not Active"}
    ]},
    {"smiles": "COC(=O)c1cc2c([nH]c3ccccc32)c(C(NCc2ccccc2)c2nnnn2C(C)(C)C)n1", "note": "(stereo not drawn)", "values": [
      {"measurement": "Emax at 0.0001 µM", "setting": "[3]", "value": 29, "unit": "%"},
      {"measurement": "EC50", "setting": "[2]; [14]", "value": 0.468, "unit": "µM"}
    ]},
    {"smiles": "COC(=O)c1cc2c([nH]c3ccccc32)c(C(c2nnnn2C(C)(C)C)N2CCN(c3ncccn3)CC2)n1", "note": "(stereo not drawn)", "values": [
      {"measurement": "Activity", "setting": "Calvarial osteoblast [4]", "value": "Active"},
      {"measurement": "Activity", "setting": "Calvarial osteoblast [5]", "value": "Active"},
      {"measurement": "Activity", "setting": "Calvarial osteoblast [6]", "value": "Active"},
      {"measurement": "fold change (FC)", "setting": "[7]", "value": "1.8 - 4.6"},
      {"measurement": "Emax at 0.0001 µM", "setting": "[3]", "value": 80, "unit": "%"},
      {"measurement": "Activity", "setting": "Calvarial osteoblast [8]", "value": 48, "unit": "%"},
      {"measurement": "Activity", "setting": "Calvarial osteoblast [9]", "value": "Non-Toxic"},
      {"measurement": "fold change (FC)", "setting": "[10]", "value": "1.8 - 4.6"},
      {"measurement": "Activity", "setting": "Calvarial osteoblast [11]", "value": "Active"},
      {"measurement": "EC50", "setting": "[2]; [14]", "value": 3.27, "unit": "µM"},
      {"measurement": "fold change (FC)", "setting": "[12]", "value": "1.8 - 4.6"}
    ]},
    {"smiles": "CCOC(=O)c1cc2c([nH]c3ccccc32)c(C(c2nnnn2C(C)(C)C)N2CCN(Cc3ccc4c(c3)OCO4)CC2)n1", "note": "(stereo not drawn)", "values": [
      {"measurement": "Emax", "setting": "Calvarial osteoblast [1]", "value": "inactive"},
      {"measurement": "EC50", "setting": "[2]; calvarial osteoblast", "value": "Not Active"}
    ]},
    {"smiles": "CCOC(=O)c1cc2c([nH]c3ccccc32)c(C(c2nnnn2C(C)(C)C)N2CCN(c3ccc(F)cc3)CC2)n1", "note": "(stereo not drawn)", "values": [
      {"measurement": "Emax", "setting": "Calvarial osteoblast [1]", "value": "inactive"},
      {"measurement": "EC50", "setting": "[2]; calvarial osteoblast", "value": "Not Active"}
    ]},
    {"smiles": "CCN1CCN(C(c2nc(C(=O)OC)cc3c2[nH]c2ccccc23)c2nnnn2C(C)(C)C)CC1", "note": "(stereo not drawn)", "values": [
      {"measurement": "Emax", "setting": "Calvarial osteoblast [13]", "value": "inactive"},
      {"measurement": "EC50", "setting": "[2]; calvarial osteoblast", "value": "Not Active"}
    ]},
    {"smiles": "COC(=O)CNC(c1nc(C(=O)OC)cc2c1[nH]c1ccccc12)c1nnnn1C(C)(C)C", "note": "(stereo not drawn)", "values": [
      {"measurement": "Emax", "setting": "Calvarial osteoblast [1]", "value": "inactive"},
      {"measurement": "EC50", "setting": "[2]; calvarial osteoblast", "value": "Not Active"}
    ]},
    {"smiles": "COC(=O)c1cc2c([nH]c3ccccc32)c(C(NCc2ccc(Cl)c(Cl)c2)c2nnnn2C(C)(C)C)n1", "note": "(stereo not drawn)", "values": [
      {"measurement": "Emax", "setting": "Calvarial osteoblast [1]", "value": "inactive"},
      {"measurement": "EC50", "setting": "[2]; calvarial osteoblast", "value": "Not Active"}
    ]},
    {"smiles": "CCOC(=O)c1cc2c([nH]c3ccccc32)c(C=O)n1", "values": [
      {"measurement": "Activity", "setting": "Calvarial osteoblast [4]", "value": "Active"},
      {"measurement": "Activity", "setting": "Calvarial osteoblast [5]", "value": "Active"},
      {"measurement": "Activity", "setting": "Calvarial osteoblast [6]", "value": "Active"},
      {"measurement": "fold change (FC)", "setting": "[7]", "value": "1.8 - 4.6"},
      {"measurement": "Emax at 0.0001 µM", "setting": "[3]", "value": 65, "unit": "%"},
      {"measurement": "Activity", "setting": "Calvarial osteoblast [8]", "value": 20, "unit": "%"},
      {"measurement": "Activity", "setting": "Calvarial osteoblast [9]", "value": "Non-Toxic"},
      {"measurement": "fold change (FC)", "setting": "[10]", "value": "1.8 - 4.6"},
      {"measurement": "EC50", "setting": "[2]; [14]", "value": 0.613, "unit": "µM"},
      {"measurement": "fold change (FC)", "setting": "[12]", "value": "1.8 - 4.6"}
    ]},
    {"smiles": "CCOC(=O)c1cc2c([nH]c3ccccc32)c(C(c2nnnn2C(C)(C)C)N2CCN(C(=O)c3ccco3)CC2)n1", "note": "(stereo not drawn)", "values": [
      {"measurement": "Emax", "setting": "Calvarial osteoblast [1]", "value": "inactive"},
      {"measurement": "EC50", "setting": "[2]; calvarial osteoblast", "value": "Not Active"}
    ]}
  ]
}
